An excerpt weighted towards active compounds, which were near 2.3% of everything screened.
CHT inh – inhibitors of human choline transporter CHT. Q9GZV3. CHT-expressing cells, membrane potential dye, choline response; stronger effect = lower value. B-score at 10 µM. hit rate 0.86% among 310,000. AID 488975;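 active = B-score over 3 SD under the library average, and starting fluorescence ratio not unusually high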;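 also: choline stimulus applied at its EC90 after an EC20 pre-addition; B-score computed on integrated fluorescence ratio after choline addition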
Target sequence (Q9GZV3 whole entry, looked up): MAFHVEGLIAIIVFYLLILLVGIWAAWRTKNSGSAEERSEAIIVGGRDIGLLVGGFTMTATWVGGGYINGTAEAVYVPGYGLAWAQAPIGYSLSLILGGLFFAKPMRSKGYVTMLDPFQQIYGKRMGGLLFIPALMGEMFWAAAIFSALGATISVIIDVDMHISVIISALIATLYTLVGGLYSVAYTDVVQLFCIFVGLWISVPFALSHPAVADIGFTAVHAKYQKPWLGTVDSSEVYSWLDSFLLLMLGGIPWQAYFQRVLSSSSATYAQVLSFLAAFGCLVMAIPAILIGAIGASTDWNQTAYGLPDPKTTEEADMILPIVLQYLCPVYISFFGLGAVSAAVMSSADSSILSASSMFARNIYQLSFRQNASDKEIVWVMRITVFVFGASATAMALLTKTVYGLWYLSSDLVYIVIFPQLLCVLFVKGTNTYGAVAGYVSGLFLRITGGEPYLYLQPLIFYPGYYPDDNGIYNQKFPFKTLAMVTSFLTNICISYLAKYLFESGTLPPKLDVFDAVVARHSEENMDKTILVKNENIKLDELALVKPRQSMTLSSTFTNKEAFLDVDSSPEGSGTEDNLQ
GPR7 antagonist – blocks human GPR7 receptor signaling; P48145; GPR7-expressing cells, fluorescence antagonist assay; inhibition, % at 4.4 µM; hit rate 1.1% among 290,000; AID 1861; in the data active = inhibition above about 16%, passing the limit was not always enough;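 also: cells stimulated with the agonist NPW; 0% = agonist with vehicle and 100% = vehicle without agonist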
CHT allo act – allosteric activators of human choline transporter CHT; hit rate 0.49% among 310,000; B-score at 10 µM; CHT-expressing cells, membrane potential dye, choline EC20; stronger effect = higher value; LV-AA mutant CHT in HEK293 cells;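 active = initial fluorescence not abnormally high and integrated response B-score, plate-corrected, over 3 SD above library mean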
pCIP destab – p/CIP protein destabilization; Q05BA5; F442A p/CIP-EGFP cells, EGFP fluorescence, 16 h; decrease of EGFP signal, % at 10 µM; hit rate 0.01% among 290,000; AID 1984;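 active = EGFP signal decrease of at least 30% at 10 µM or well 3 SD below plate mean, unless failing retest; inactive = the rest, including hits failing retest or dose response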
T cell HTS – T cell immune modulation candidate; response (vesicle binding), % at 7 µM; 2C CD8+ T cell-vesicle binding, flow cytometry; stronger effect = lower value; hit rate 0.068% among 330,000; AID 2052;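 active = response, share of CD8 T cells binding vesicles, and their 90th percentile fluorescence all below set limits, cut at about 80% in these data, passing the limit was not always enough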;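 also: values below 100% mean blocked vesicle binding to the CD8+ T cells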
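Read-out – percent CD8+ FL2 mean versus row control · System – murine 2C transgenic CD8+ T lymphocytes · Times – 1.5 h cell–vesicle binding at 37 °C, then 20 min icy labelling · Control set – naked vesicles low, QL9 vesicles with vehicle high · Detection – cytometric PE anti-B7-1 and Alexa647 anti-CD8 signals after 1% paraformaldehyde fixation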
DSG3 Ab inh – blocks pemphigus antibody binding to human desmoglein-3; DSG3-coupled beads, scFv-anti-DSG3-GFP binding, flow cytometry; stronger effect = lower value; binding (percent of control), % at 10 µM; hit rate 0.48% among 310,000;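 active = binding more than 3 SD below its plate's average and above zero; inconclusive = below that plate limit but binding exactly zero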
GPR7 antag cf – confirmation of human GPR7 antagonists | shares compounds with GPR7 antagonist | GPR7-expressing cells, calcium fluorescence antagonist mode | inhibition, % at 4.4 µM | hit rate 52% among 2,400; in the data active = inhibition above about 24%;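 also: stimulated with the GPR7 agonist NPW; 0% = agonist plus vehicle and 100% = vehicle alone without agonist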
MCHR1 antag – antagonizes human MCHR1, a GPR7 antagonist counter-screen | shares compounds with GPR7 antagonist | MCHR1-expressing cells, fluorescence antagonist assay | inhibition, % at 4.4 µM | hit rate 62% among 2,400; in the data active = inhibition above about 22%;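 also: 0% = vehicle with agonist and 100% = vehicle without agonist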
The depositor's hits bear a star; i = inactive; ? = inconclusive; . = not tested or not shown.

SMILES | CHT inh | GPR7 antagonist | CHT allo act | pCIP destab | T cell HTS | DSG3 Ab inh | GPR7 antag cf | MCHR1 antag
O=C(NC1CC1)c1ccc(CSCc2ccc(Cl)cc2)o1 | . | . | . | . | . | 96 | . | .
CCCN(C)C[C@@H]1Oc2ncc(Br)cc2C(=O)N([C@@H](C)CO)C[C@H]1C | . | . | . | . | . | 104 | . | .
CN(C)S(=O)(=O)N1CCc2ccc(NC(=O)c3ccc(C(F)(F)F)cc3)cc2C1 | i | 12 | i | 1 | 261 | 89 | . | .
O=C(NCCCN1CCOCC1)c1ccc2c(c1)N(Cc1c(F)cccc1Cl)C(=O)c1ccccc1S2 | i | 25* | i | 0 | 174 | 108 | 37* | 12
CN(Cc1cccs1)C(=O)CCCc1c[nH]c2ccccc12 | i | 33* | i | 10 | 277 | 101 | 33* | 45*
O=C(CCS(=O)(=O)c1ccc(Br)cc1)NC1CCCC1 | i | -12 | i | -14 | 0 | 101 | . | .
COC(=O)CSc1nnc(-c2ccc(S(=O)(=O)NCc3cccs3)cc2)o1 | i | 22* | i | -7 | 328 | 106 | 58* | 38*
COc1ccccc1-c1ccc([C@@H]2C[C@H]3[C@H](CON3C)CN2C(=O)c2ccco2)cc1 | . | . | . | . | . | 95 | . | .
O=c1c(Cl)c(Cl)cnn1Cc1nnc(-c2ccccc2Br)o1 | . | 88* | . | -29 | . | 103 | 89* | 105*
CCC(C)(C(=O)NC1CCCCC1)N(Cc1ccco1)C(=O)c1ccc2c(c1)OCO2 (centres undefined) | i | 34* | i | 13 | 428 | 104 | 34* | 12
O=c1c2ccc([N+](=O)[O-])cc2ncn1CCOc1ccc(Cl)cc1 | i | 26* | i | 4 | i | 119 | 44* | 62*
CC1(C)CC(CC(=O)O)(c2ccc(F)cc2)CCO1 (centres undefined) | i | -9 | i | -19 | 260 | 99 | . | .
CNC(=S)N1N=C(c2ccc(OC)cc2)CC1c1ccc(N(C)C)cc1 (centres undefined) | i | 22* | i | -4 | 135 | 97 | 9 | 33*
O=C(NCC1CCCO1)c1ccccc1NS(=O)(=O)c1ccc(Br)s1 (centres undefined) | . | . | . | . | . | 100 | . | .
COc1ccc(CCC(=O)O)c(C(CC(=O)O)C(=O)O)c1OS(=O)(=O)c1ccc(C)cc1 (centres undefined) | . | . | . | . | . | 107 | . | .
CC(C)COc1cccc(-c2cc(C(=O)N/N=C/c3ccncc3)c3ccccc3n2)c1 | i | -18 | i | -11 | i | . | . | .
COc1cccc(-c2nc3ccc(C(=O)NC(C)Cc4cccnc4)cc3o2)c1 (centres undefined) | i | -19 | i | 1 | 182 | 102 | . | .
CCOc1ccccc1C(=O)NC(C(=O)OCn1nnc2ccccc2c1=O)C(C)C (centres undefined) | . | . | . | . | . | 104 | . | .
CC1=C(C(=O)OCc2ccccc2)C(c2ccc(C)cc2)NC(=O)N1 (centres undefined) | . | . | . | . | . | 105 | . | .
CCCCCOc1ccc(OC(=O)c2ccncc2)cc1 | i | 27* | i | -2 | 342 | 78 | 1 | -4
O=C(NC1CCCCC1)N(c1ccccc1)c1nnc(-c2cccc([N+](=O)[O-])c2)s1 | . | . | . | . | . | 100 | . | .
Cc1ccc(S(=O)(=O)N2CCN(C(=O)COC(=O)CCOc3ccccc3C)CC2)c(C)c1 | . | . | . | . | . | 99 | . | .
CC[N+]1(C)[C@@H]2CC[C@H]1CC(OC(=O)[C@H]1CCC(C(=O)OC3C[C@H]4CC[C@@H](C3)[N+]4(C)CC)(c3ccccc3)c3ccccc31)C2 (some centres undefined) | i | . | i | . | 148 | 113 | . | .
CN(CC(=O)Nc1ccccc1Cl)C(=O)c1cccc(S(=O)(=O)N2CCN(c3ccc(F)cc3)CC2)c1 | i | 31* | i | -31 | 211 | ? | 24* | 53*
N=c1n(CCN2CCCCC2)c2ccccc2n1CC(O)COc1ccccc1 (centres undefined) | i | 40* | 7.2* | 9 | 177 | 103 | 40* | 23*
SMILES | CHT inh | GPR7 antagonist | CHT allo act | pCIP destab | T cell HTS | DSG3 Ab inh | GPR7 antag cf | MCHR1 antag
CCN(CC)c1nc2c(c(=O)[nH]c(=O)n2C)n1Cc1ccccc1 | i | -13 | i | -1 | 153 | 100 | . | .
CCOC(=O)C1=CN(CC)CCC1=O | . | . | . | . | . | 90 | . | .
CC1=C2C3OC(=O)C(C)C3CCC2(C)C=C(Br)C1=O (centres undefined) | . | . | . | . | . | 95 | . | .
O=C(Nc1ccc(N2CCN(C(=O)c3ccco3)CC2)c(Cl)c1)c1cccnc1 | i | -5 | i | 10 | 362 | 82 | . | .
C/C(Cl)=C\Cn1c(NCCc2ccccc2)nc2c1c(=O)n(C)c(=O)n2C | i | -1 | i | -4 | 374 | 128 | . | .
CC(=O)Nc1ccc(NC(=O)CSc2nc3ccccc3c(=O)n2CCCN2CCOCC2)cc1 | . | . | . | . | 346 | 98 | . | .
CC1CCc2onc(C(=O)O)c2C1 (centres undefined) | i | 24* | i | -7 | 649 | 101 | 9 | -4
CCNC(=O)/C(C#N)=C/c1c(N2CCCCCC2)nc2ccccn2c1=O | i | -15 | i | 0 | 181 | 96 | . | .
COc1ccccc1NC(=O)c1nc(S(=O)(=O)Cc2ccccc2)ncc1Cl | i | 32* | i | -14 | 100 | 101 | 41* | 30*
Cc1cccc(N2CCN(C(=O)c3ccc(CS(=O)Cc4cccc(Cl)c4)o3)CC2)c1C (centres undefined) | i | 42* | i | 7 | 0 | 108 | 11 | 31*
O=[N+]([O-])c1cc(S(=O)(=O)N2CCCCCC2)ccc1Cl | . | 39* | . | -2 | . | 102 | 63* | 19
C=CCSc1nnc(-c2ccccc2N=Cc2c(C)[nH]n(-c3ccccc3)c2=O)c(=O)[nH]1 | i | -3 | i | -12 | 210 | 105 | . | .
COc1ccc(C(=O)NCCc2ccccc2)cc1[N+](=O)[O-] | i | 31* | i | -6 | 172 | 98 | -6 | 15
COc1ccc(NC(=O)COC(=O)C2COc3ccccc3O2)cc1OC (centres undefined) | . | . | . | . | . | 99 | . | .
Cc1ccc(Cn2nnc(C(=O)Nc3cccc(C)c3C)c2N)cc1 | i | 61* | i | 1 | 260 | 113 | 77* | 75*
O=[N+]([O-])c1ccc(C2CC(c3ccccc3)=Nc3ccccc3S2)cc1 (centres undefined) | i | 18 | i | 3 | 155 | 107 | -1 | 74*
COc1ccccc1CNC(=O)CN(C)Cc1ccc(SC)cc1 | i | 26* | i | -5 | 316 | 99 | 37* | 36*
CC1CC(C)C[N+](=C2C=C(N3CCCC3)CC(C)(C)C2)C1 (centres undefined) | . | 50* | . | -29 | . | 104 | 58* | 53*
CC(C)c1ccc(/C=C/C(=O)Nc2ccc(CN3CCOCC3)cc2)cc1 | i | 9 | i | -10 | 207 | 99 | . | .
